# Legend:
# [1] = species: Homo sapiens; experiment: Ratio of IC50 of inhibition of platelet aggregation to IC50 of inhibition of platelet PDE (Efficacy index); assay type: functional
# Procedure, shortened: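 Efficacy index is the IC50 for inhibition of ADP-induced platelet aggregation divided by the IC50 for human platelet PDE inhibition. Both IC50s come from graphical dose-response curves (five concentrations, triplicate).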
# [2] = Inhibition of ADP-induced platelet aggregation; assay type: functional
# Procedure, shortened: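 ADP-induced platelet aggregation. Read-out is the rate of change in percentage transmission of the primary aggregation phase after 5 min incubation. Each agent tested at five concentrations in triplicate, with experiments repeated at least twice using platelets from different donors. IC50 (μM) determined graphically.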
# [3] = target: Phosphodiesterase; PDE3 & PDE4 (Homo sapiens) (UniProt P27815+Q14432+Q08499+Q07343+Q13370+Q08493); experiment: In vivo inhibition of cyclic AMP phosphodiesterase from dog heart
# Procedure, shortened: (§1)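 Cyclic AMP phosphodiesterase prepared from human platelets (IC50, nM) or from rat or dog heart tissue (IC25, nM). Each agent tested at five inhibitor concentrations in triplicate. IC50/IC25 read graphically from the dose-response curve.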
# [4] = target: Phosphodiesterase 3 (Homo sapiens, UniProt Q14432+Q13370); experiment: In vitro inhibition of cyclic AMP phosphodiesterase from human platelets
# [5] = In vivo inhibition of cyclic AMP phosphodiesterase from rat heart; conditions: in the assay text read “In vitro” for “In vivo”; procedure, shortened: as §1
# [6] = Canis lupus familiaris; target entry is the homologue from another species; in the assay text read “In vitro” for “In vivo”
# [7] = Canis lupus familiaris; in the assay text read “In vitro” for “In vivo”; target entry is the homologue from another species
Structure (SMILES),Ratio [1],IC50 [2] [nM],"IC25 [3, 6] [nM]",IC50 [4] [nM],"IC25 [3, 7] [nM]",IC25 [5] [nM]
CN(C(=O)CCCOc1ccc2c(c1)CN1C(=N2)NC(=O)[C@H]1CO)C1CCCCC1,373,6900,72,18.5,–,–
O=C1CN2Cc3cc(OCCCC(=O)N(CCCCCO)C4CCCCC4)ccc3N=C2N1,551,2700,–,4.9,2.3,–
CN(C(=O)NCCOc1ccc2c(c1)CN1CC(=O)NC1=N2)C1CCCCC1,506,8600,–,17,780,–
NC(=O)CN(C(=O)CCCOc1ccc2c(c1)CN1CC(=O)NC1=N2)C1CCCCC1,1818,20000,100,11,–,–
CC[C@@H]1C(=O)NC2=Nc3ccc(OCCCC(=O)N(C)C4CCCCC4)cc3CN21,15,5600,–,370,620,–
O=C1CN2Cc3cc(OCCCC(=O)OC4CCCCC4)ccc3N=C2N1,168,3400,–,18,43,–
CN(C(=O)CCCOc1ccc2c(c1)CN1C(=N2)NC(=O)C1(C)C)C1CCCCC1,9,4300,–,470,2400,–
CN(C(=O)CCCOc1ccc2c(c1)CN1CC(=O)NC1=N2)C1CCCC1,30,1450,25,48,–,–
O=C1CN2Cc3cc(OCCCC(=O)N4CCCC5CCCCC54)ccc3N=C2N1 (centres undefined),65,880,–,13.5,–,200
CN(C(=O)CCCOc1ccc2c(c1)CN1C(=O)CNC1=N2)C1CCCCC1,8,120000,–,15000,1600,–
CN(C(=O)CCCCCCOc1ccc2c(c1)CN1CC(=O)NC1=N2)C1CCCCC1,287,4600,–,16,–,45
CCOC(=O)CCCOc1ccc2c(c1)CN1CC(=O)NC1=N2,6.7,1600,440,240,–,–
CN(Cc1ccccc1)C(=O)CCCOc1ccc2c(c1)CN1CC(=O)NC1=N2,38,980,–,26,–,240
CCN(C(=O)CCCOc1ccc2c(c1)CN1CC(=O)NC1=N2)C1CCCCC1,120,180,5.2,1.5,–,–
NC(=O)CCCOc1ccc2c(c1)CN1CC(=O)NC1=N2,68,47000,380,690,–,–
CN(C(=O)CCCOc1ccc2c(c1Cl)CN1CC(=O)NC1=N2)C1CCCCC1,79,1100,100,14,–,–
O=C1CN2Cc3cc(OCCCC(=O)N(CCO)C4CCCCC4)ccc3N=C2N1,228,2850,–,12.5,–,70
CC[C@H]1C(=O)NC2=Nc3ccc(OCCCC(=O)N(C)C4CCCCC4)cc3CN21,14,8200,450,580,–,–
CC(C)N(C(=O)CCCOc1ccc2c(c1)CN1CC(=O)NC1=N2)C1CCCCC1,81,260,–,3.2,15,–
C[C@@H]1C(=O)NC2=Nc3ccc(OCCCC(=O)N(C)C4CCCCC4)cc3CN21,66,360,27,5.4,–,–
CN(C(=O)CCCSc1ccc2c(c1)CN1CC(=O)NC1=N2)C1CCCCC1,178,25000,–,140,260,–
CN(C(=O)CCCOc1cccc2c1CN1CC(=O)NC1=N2)C1CCCCC1,30,60000,–,2000,1500,–
CC(O)[C@H]1C(=O)NC2=Nc3ccc(OCCCC(=O)N(C)C4CCCCC4)cc3CN21 (some centres undefined),22,22000,1700,1000,–,–
O=C1CN2Cc3cc(OCCCC(=O)N4CCOCC4)ccc3N=C2N1,33,53000,–,1600,–,7000
COCCN(C(=O)CCCOc1ccc2c(c1)CN1CC(=O)NC1=N2)C1CCCCC1,81,105,–,1.3,< 10,–
CC1c2cc(OCCCC(=O)N(C)C3CCCCC3)ccc2NC2=NC(=O)CN21 (centres undefined),22,130,–,5.9,14,–

Structure (SMILES),Ratio [1],IC50 [2] [nM],"IC25 [3, 6] [nM]",IC50 [4] [nM],"IC25 [3, 7] [nM]",IC25 [5] [nM]
O=C1CN2Cc3cc(OCCCC(=O)N(CCN4CCOCC4)C4CCCCC4)ccc3N=C2N1,243,1000,32,4.1,–,–
CN(C(=O)CCCOc1ccc2c(c1)CN1C(=N2)NC(=O)C12CC2)C1CCCCC1,66,50000,–,760,3700,–
O=C1CN2Cc3cc(OCCCC(=O)N(C4CCCCC4)C4CCCCC4)ccc3N=C2N1,300,420,–,1.45,–,16
O=C1CN2Cc3cc(OCCCC(=O)N(CCCO)C4CCCCC4)ccc3N=C2N1,283,1700,–,6,17,–
CN(C(=O)CCCOc1ccc2c(c1)CN1CC(=O)NC1=N2)C1CCCCCC1,250,250,4.2,1,–,–
CN(C(=O)CCCOc1ccc2c(c1)CN1C(=N2)NC(=O)[C@@H]1CO)C1CCCCC1,563,15500,–,27.5,90,–
CN(C(=O)CCCOc1ccc2c(c1)CN1C(=O)C(=O)NC1=N2)C1CCCCC1,34,150000,–,4400,1700,–
CN(C(=O)CCCOc1ccc2c(c1)CN1CCC(=O)NC1=N2)C1CCCCC1,14.6,1900,100,130,–,–
O=C1CN2Cc3cc(OCCCC(=O)NC4CCCCC4)ccc3N=C2N1,139,10000,–,72,180,–
C=c1c(=O)[nH]c2n1Cc1cc(OCCCC(=O)N(C)C3CCCCC3)ccc1N=2,55.5,150,–,2.7,45,–
CN(C(=O)CCCOc1ccc2c(c1)CN1CC(=O)NC1=N2)C1CCC(O)CC1 (centres undefined),208,25000,290,120,–,–
O=C1CN2Cc3cc(OCCCC(=O)N(CCCCO)C4CCCCC4)ccc3N=C2N1,625,4000,7.2,6.4,–,–
CN(C(=O)OCCOc1ccc2c(c1)CN1CC(=O)NC1=N2)C1CCCCC1,115,1500,–,13,58,–
CN(C(=O)CCCOc1ccc2c(c1)NC1=NC(=O)CN1C2)C1CCCCC1,173,26000,64,150,–,–
CN(C(=O)CCCOc1ccc2c(c1)CN1CC(=O)NC1=N2)C1CCCCCCC1,86,190,–,2.2,1.6,–
CN(C(=O)CCCS(=O)(=O)c1ccc2c(c1)CN1CC(=O)NC1=N2)C1CCCCC1,19,58000,6600,3100,–,–
O=C1CN2Cc3cc(OCCCC(=O)N(CCCCCCO)C4CCCCC4)ccc3N=C2N1,1111,4000,2,3.6,–,–
O=C1CN2Cc3cc(OCCCC(=O)N(C(CO)CO)C4CCCCC4)ccc3N=C2N1,6833,82000,26,12,–,–
CC(O)[C@@H]1C(=O)NC2=Nc3ccc(OCCCC(=O)N(C)C4CCCCC4)cc3CN21 (some centres undefined),34,54000,–,1600,3700,–
C[C@H]1C(=O)NC2=Nc3ccc(OCCCC(=O)N(C)C4CCCCC4)cc3CN21,18,470,78,26,–,–
O=C1CN2Cc3cc(OCCCC(=O)N(CCn4ccnc4)C4CCCCC4)ccc3N=C2N1,642,3600,–,5.6,7,–
O=C1CN2Cc3cc(OCCCC(=O)N(Cc4ccccc4)Cc4ccccc4)ccc3N=C2N1,–,–,–,–,–,60
COC(=O)CN(C(=O)CCCOc1ccc2c(c1)CN1CC(=O)NC1=N2)C1CCCCC1,350,700,10,2,–,–
O=C1CN2Cc3cc(OCCCc4nnnn4C4CCCCC4)ccc3N=C2N1,222,1000,–,4.5,18,–
CN(C(=O)CCCCc1ccc2c(c1)CN1CC(=O)NC1=N2)C1CCCCC1,33,6600,–,200,220,–
CN(C)C(=O)CCCOc1ccc2c(c1)CN1CC(=O)NC1=N2,75,90000,–,1200,–,–

# Source: ChEMBL document CHEMBL1123670, “Inhibitors of cyclic AMP phosphodiesterase. 2. Structural variations of N-cyclohexyl-N-methyl-4-[(1,2,3,5-tetrahydro- 2-oxoimidazo[2,1-b]quinazolin-7-yl)-oxy]butyramide (RS-82856)” (J Med Chem, 1987)
